We go through 37 molecules from ChEMBL document CHEMBL1156993, “Benzyl prolinate derivatives as novel selective KCC2 blockers” (Bioorg Med Chem Lett, 2010).

Structures are written as SMILES.

Assay [1] deals with T1, Solute carrier family 12 member 5 (Rattus norvegicus, UniProt Q63633).
T1 sequence (Q63633 whole entry): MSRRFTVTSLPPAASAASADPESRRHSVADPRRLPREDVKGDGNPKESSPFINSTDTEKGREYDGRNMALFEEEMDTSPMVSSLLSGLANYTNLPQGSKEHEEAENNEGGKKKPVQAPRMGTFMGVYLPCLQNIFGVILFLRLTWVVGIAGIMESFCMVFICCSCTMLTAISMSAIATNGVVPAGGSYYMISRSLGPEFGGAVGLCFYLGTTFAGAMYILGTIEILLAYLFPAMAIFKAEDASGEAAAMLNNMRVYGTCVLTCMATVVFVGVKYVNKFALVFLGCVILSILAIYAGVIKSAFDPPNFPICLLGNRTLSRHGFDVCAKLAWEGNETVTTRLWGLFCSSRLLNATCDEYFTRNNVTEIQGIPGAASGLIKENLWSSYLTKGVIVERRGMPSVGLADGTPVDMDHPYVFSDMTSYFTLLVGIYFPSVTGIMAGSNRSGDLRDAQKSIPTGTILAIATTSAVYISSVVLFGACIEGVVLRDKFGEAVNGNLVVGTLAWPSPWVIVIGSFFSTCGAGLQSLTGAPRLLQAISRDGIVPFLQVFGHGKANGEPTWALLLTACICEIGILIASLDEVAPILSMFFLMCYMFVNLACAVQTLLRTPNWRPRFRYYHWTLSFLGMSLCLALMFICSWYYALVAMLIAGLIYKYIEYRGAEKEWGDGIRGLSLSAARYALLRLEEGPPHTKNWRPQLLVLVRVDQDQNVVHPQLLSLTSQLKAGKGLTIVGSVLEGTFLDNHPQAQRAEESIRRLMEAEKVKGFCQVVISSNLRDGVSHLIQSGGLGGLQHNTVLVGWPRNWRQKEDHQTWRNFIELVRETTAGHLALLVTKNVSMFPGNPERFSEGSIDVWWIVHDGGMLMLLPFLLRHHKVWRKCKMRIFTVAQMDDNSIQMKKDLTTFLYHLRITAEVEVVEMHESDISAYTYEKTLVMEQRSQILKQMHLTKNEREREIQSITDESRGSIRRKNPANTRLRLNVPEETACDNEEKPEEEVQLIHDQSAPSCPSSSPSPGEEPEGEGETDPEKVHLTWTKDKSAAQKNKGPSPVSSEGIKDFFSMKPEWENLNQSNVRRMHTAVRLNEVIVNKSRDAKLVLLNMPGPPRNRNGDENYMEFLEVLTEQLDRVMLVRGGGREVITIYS
Briefly: Antagonist activity of rat KCC2 transporter expressed in human SK-Hep cells assessed as inhibition of N-ethylmaleimide-mediated Rb+ influx after 10 mins by atomic absorption spectroscopy. It is filed as functional, cell-based. A digest of the protocol:
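Rat KCC2 stably expressed in a selected clone. The co-transporter is activated with N-ethylmaleimide in the presence of the test compound, and Rb+ influx is started by adding 5 mM RbCl to the extracellular medium. Influx is stopped after 10 min by repeated washes. Intracellular Rb+ is measured by atomic absorption spectroscopy, and IC50 is reported.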

A short description of assay [2]: Antagonist activity to dog NKCC1 transporter expressed in MDCK cells assessed as inhibition of Cl- free medium-stimulated Rb+ influx at 100 uM after 45 mins by atomic absorption spectroscopy. It is filed as functional, Canis lupus familiaris. A digest of the protocol: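 MDCK cells express endogenous canine NKCC1. NKCC1 is activated by incubating the cells for 2 h in Cl−-free medium. Rb+ influx is then stimulated for 45 min by adding 20 mM RbCl to the extracellular solution. Intracellular Rb+ is quantified by atomic absorption spectroscopy, and results are given as percent inhibition.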

Turning to `COC(=O)C1(Cc2ccccc2)CCCN1C(C)=O` (stereo not drawn), the IC50 (in general, the concentration needed to halve the response being measured) in assay [1] is above 100 µM. The same measure, in the same setting: the result for `CC(=O)N1CCCC1(Cc1cccc(C#N)c1)C(=O)OCc1ccccc1` (stereo not drawn) reads 0.32 µM; that for `CC(=O)N1CCCC1(Cc1ccccc1)C(=O)NCc1ccccc1` (stereo not drawn), 100 µM. Consider `CCN1CCCC1(Cc1ccccc1)C(=O)OCc1ccccc1` (stereo not drawn), for which the IC50 in assay [1] was above 100 µM. Still for that read-out and setting: the result for `CC(=O)N1CCCC1(Cc1ccc(F)cc1)C(=O)OCc1ccccc1` (stereo not drawn) reads 0.2 µM. Still for that read-out and setting: the result for `CC(=O)N1CCCC1(Cc1ccccc1)C(=O)OCC1CCCCC1` (stereo not drawn) reads 63 µM. In the case of `CC(=O)N1CCCC1(Cc1ccccc1)C(=O)O` (stereo not drawn), the IC50 in assay [1] is above 100 µM.

In the case of `CC(=O)N1CCCC1(Cc1ccccc1)C(=O)OCc1ccccc1` (single isomer, unassigned; (+)), the IC50 in assay [1] is 0.32 µM. Further, in assay [2], the “inhibition (INH)” value is 14%. Take `CC(=O)N1CCCC1(Cc1ccncc1)C(=O)OCc1ccccc1` (stereo not drawn): in assay [1], the half-maximal inhibitory concentration (IC50) is 2 µM. Consider `CC(=O)N1CCCC1(Cc1ccccc1)C(=O)OC(C)c1ccccc1` (stereo not drawn), for which the IC50 in assay [1] is 4 µM.

For `CC(=O)N1CCCC1(Cc1ccccc1)C(=O)OCc1ccc(C)cc1` (stereo not drawn), the half-inhibitory concentration (IC50) in assay [1] is 0.79 µM. Take `CC(=O)N1CCCC1(CCc1ccccc1)C(=O)OCc1ccccc1` (stereo not drawn): the half-maximal inhibitory concentration (IC50) in assay [1] worked out at 8 µM. The same measure, in the same setting: the result for `CC(=O)N1CCCC1(Cc1ccccc1)C(=O)OCc1ccncc1` (stereo not drawn) reads above 100 µM. Still for that read-out and setting: the result for `CC(=O)N1CCCC1(Cc1ccccc1)C(=O)OCc1ccccc1Cl` (stereo not drawn) reads 6 µM; that for `O=C(c1ccccc1)N1CCCC1(Cc1ccccc1)C(=O)OCc1ccccc1` (stereo not drawn), 4 µM. With `CCNC(=O)N1CCCC1(Cc1ccccc1)C(=O)OCc1ccccc1` (stereo not drawn), the concentration for half-maximal inhibition (IC50) in assay [1] amounted to 2 µM. For the molecule `CC(=O)N1CCCC1(Cc1cccc(C(F)(F)F)c1)C(=O)OCc1ccccc1` (stereo not drawn), the IC50 in assay [1] amounted to 0.08 µM. As to `CC(=O)N1CCCC1(Cc1ccccc1)C(=O)OCc1ccc(S(C)(=O)=O)cc1` (stereo not drawn), the half-inhibitory concentration (IC50) in assay [1] is above 100 µM. On the same count and under the same terms, the result for `O=C(OCc1ccccc1)C1(Cc2ccccc2)CCCN1` (stereo not drawn) reads above 100 µM; that for `CC(=O)N1CCCC1(Cc1ccccc1)C(=O)OCc1ccc(Cl)cc1` (stereo not drawn), 1.3 µM; that for `CCC(=O)N1CCCC1(Cc1ccccc1)C(=O)OCc1ccccc1` (stereo not drawn), 1.2 µM.

For `CC(=O)N1CCCC1(Cc1ccccc1C#N)C(=O)OCc1ccccc1` (stereo not drawn), in assay [1], the half-inhibitory concentration (IC50) was 5 µM. Consider `CC(=O)N1CCCC1(Cc1ccccc1)C(=O)OCc1ccc(C(F)(F)F)cc1` (stereo not drawn), for which the IC50 in assay [1] was found to be 5 µM. On to `COc1ccc(CC2(C(=O)OCc3ccccc3)CCCN2C(C)=O)cc1C(F)(F)F` (stereo not drawn), for which the IC50 in assay [1] came to 0.05 µM. On the same count and under the same terms, the result for `CC(=O)N1CCCC1(Cc1ccc(S(C)(=O)=O)cc1)C(=O)OCc1ccccc1` (single isomer, unassigned; (-)) reads 40 µM; that for `CC(=O)N1CCCC1(Cc1ccccc1)C(=O)N(C)Cc1ccccc1` (stereo not drawn), 32 µM. On to `CC(=O)N1CCCC1(Cc1ccc(S(C)(=O)=O)cc1)C(=O)OCc1ccccc1` (single isomer, unassigned; (+)), for which, in assay [1], the IC50 stood at 0.4 µM. Regarding `CC(=O)N1CCCC1(Cc1ccc(Cl)cc1)C(=O)OCc1ccccc1` (stereo not drawn), the concentration for half-maximal inhibition (IC50) in assay [1] worked out at 0.32 µM. As for `CC(=O)N1CCCC1(Cc1ccsc1)C(=O)OCc1ccccc1` (stereo not drawn), in assay [1], the IC50 came to 0.79 µM.

For `CC(=O)N1CCCC1(Cc1ccccc1)C(=O)OCc1cccc(Cl)c1` (stereo not drawn), the IC50 in assay [1] was found to be 2.5 µM. On to `O=C(C1CC1)N1CCCC1(Cc1ccccc1)C(=O)OCc1ccccc1` (stereo not drawn), for which the half-maximal inhibitory concentration (IC50) in assay [1] stood at 0.32 µM. Turning to `NS(=O)(=O)c1cc(C(=O)O)c(NCc2ccco2)cc1Cl` [FUROSEMIDE], the inhibition – broadly, the share of the control response that was lost under treatment – at 100 µM in assay [2] (Canis lupus familiaris, MDCK, 0.75 h) amounted to 100%. As to `CC(=O)N1CCCC1(Cc1ccc(F)cc1C(F)(F)F)C(=O)OCc1ccccc1` (stereo not drawn), the concentration for half-maximal inhibition (IC50) in assay [1] came to 4 µM. Take `CC(=O)N1CCCC1(Cc1ccccc1)C(=O)OCCc1ccccc1` (stereo not drawn): the IC50 in assay [1] worked out at 10 µM.

`COC(=O)N1CCCC1(Cc1ccccc1)C(=O)OCc1ccccc1` (stereo not drawn): the 50% inhibitory concentration (IC50) in assay [1] stood at 0.4 µM.

As for `CCC1(C(=O)OCc2ccccc2)CCCN1C(C)=O` (stereo not drawn), the half-maximal inhibitory concentration (IC50) in assay [1] was determined as 80 µM. As to `CC(=O)N1CCCC1(Cc1ccc(C)cc1)C(=O)OCc1ccccc1` (stereo not drawn), in assay [1], the half-maximal inhibitory concentration (IC50) worked out at 0.79 µM.
